Shown are actives, neighbours in structure and some others; about 3.5% of the full set was active somewhere.
RGS4 pot – potentiators or activators of RGS4; actives 0.92% (n = 310,000); HEK293 M3R/inducible RGS4, carbachol calcium flux Fluo4; stronger effect = lower value; B-score at 10 µM;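 active = B-score of the integrated calcium signal more than 4 SD below the library mean, with starting fluorescence not abnormally high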;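 also: negative B-score means reduced calcium response which marks RGS4 activation or potentiation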
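test system = M3R-expressing HEK293 line, RGS4 induced by doxycycline | probe or stimulus = carbachol at ECmax as muscarinic agonist stimulus | timing = dye loading 30 min 37 °C, buffer rest 30 min RT | signal = calcium dye Fluo4 fluorescence | evaluation = B score from integrated fluorescence ratio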
MrgX1 antag – antagonists of human MrgX1 receptor. B-score at 10 µM. Q96LB2. actives 1.3% (n = 310,000). AID 588676. MRGX1-HEK293 calcium flux, Fluo-4, BAM8-22 antagonism; stronger effect = lower value;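 active = calcium-response B-score plate-corrected more than 3 library SD below zero, starting fluorescence within 5 deviations, no agonist response on first addition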;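 also: peak minus trough fluorescence over baseline after final BAM8-22 challenge near maximal dose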
Target sequence (Q96LB2 whole entry, looked up): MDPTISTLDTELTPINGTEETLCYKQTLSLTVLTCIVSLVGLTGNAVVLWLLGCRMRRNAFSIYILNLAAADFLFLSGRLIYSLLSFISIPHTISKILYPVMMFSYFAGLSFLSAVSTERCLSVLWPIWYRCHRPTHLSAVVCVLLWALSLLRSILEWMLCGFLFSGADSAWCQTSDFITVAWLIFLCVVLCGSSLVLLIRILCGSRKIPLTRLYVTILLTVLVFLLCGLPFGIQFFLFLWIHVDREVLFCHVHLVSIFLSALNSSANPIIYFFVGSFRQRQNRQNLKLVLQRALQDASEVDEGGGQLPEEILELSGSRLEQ
RGS4 block – inhibitors of human RGS4 | P49798 | HEK293 M3R/RGS4 inducible, Fluo-4 calcium flux; stronger effect = higher value; triggered by carbachol at its EC20 | B-score at 10 µM | actives 0.45% (n = 310,000);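 active = B-score, a plate-corrected calcium signal, over three deviations above library mean, with baseline fluorescence within five deviations of library mean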;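 also: RGS4 expression induced by doxycycline in cells with stable M3 receptor; B-score is computed from the integrated fluorescence ratio over baseline after carbachol; higher B-score means a larger calcium signal and so more RGS4 inhibition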
Target sequence (P49798 whole entry, looked up): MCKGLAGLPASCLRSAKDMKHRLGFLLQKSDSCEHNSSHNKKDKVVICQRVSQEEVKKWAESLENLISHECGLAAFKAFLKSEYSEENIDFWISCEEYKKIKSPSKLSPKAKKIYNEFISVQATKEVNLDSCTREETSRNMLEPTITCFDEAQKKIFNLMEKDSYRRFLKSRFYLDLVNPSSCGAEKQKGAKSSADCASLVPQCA
MrgX1 ag – activates human MrgX1 receptor signaling. B-score at 10 µM. AID 588627. MrgX1-HEK293 cells, Fluo-4 calcium fluorescence, agonist mode; stronger effect = higher value. Q96LB2. actives 0.44% (n = 310,000);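 active = calcium response B-score plate-corrected fluorescence ratio at least 3 library SD, with starting fluorescence B-score inside 5 SD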
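Material: HEK293 cells stably expressing human MrgX1 receptor | Quantity: 15,000 cells per well | Times: Cells plated overnight, dye loaded 0.5 h 37 °C, 0.5 h room temperature | Measured by: Kinetic Fluo-4 NW fluorescence of intracellular calcium | Control set: Positive and negative controls per plate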
MrgX1 allo act – allosterically activates human MrgX1 receptor signaling; Q96LB2; MrgX1-HEK293, Fluo-4 calcium flux, FDSS; stronger effect = higher value; B-score at 10 µM; actives 0.63% (n = 310,000);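 active = plate-corrected calcium response at least 3 library SD above typical, normal starting fluorescence, not activating the receptor alone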;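 also: compound read alongside a low EC10 to EC30 dose of BAM8-22 agonist; peak minus trough fluorescence over baseline measured at the second addition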
MrgX1 ag confirm – confirmation of human MrgX1 receptor agonists | actives 78% (n = 600) | activation, % at 10 µM | shares compounds with MrgX1 ag | MrgX1-HEK293, Fluo-4 calcium fluorescence, FDSS;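 active = calcium signal rise, corrected for plate position, at least 3 library SD high, with starting brightness within 5 such deviations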
HEK293 Ca flux – counter-screen for MrgX1 antagonists: effect in parental HEK293 cells | shares compounds with MrgX1 antag | Fluo-4 calcium fluorescence, FDSS | fluorescence ratio F(max-min)/F0 at 10 µM | actives 2% (n = 4,000) | AID 624111;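 active = duplicate-averaged calcium fluorescence ratio at least three times the standard deviation of buffer wells, a nonspecific response in parental cells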
HEK293 Ca counter – counter-screen for MrgX1 allosteric activators: effect in parental HEK293 cells; shares compounds with MrgX1 antag; parental HEK293 calcium flux, Fluo-4 fluorescence ratio; stronger effect = higher value; fluorescence ratio F(max-min)/F0 at 10 µM; actives 0.4% (n = 4,000);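 active = calcium fluorescence ratio, averaged over duplicates, at least 3 SD of the buffer-well ratio, meaning a nonspecific response in receptor-free cells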;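 also: untransfected parental HEK293 lacking MrgX1 used as counterscreen for MrgX1 allosteric activators; fluorescence change taken during the second addition on a kinetic imager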
HEK293 Ca cntr2 – MrgX1 activator counter-screen hit in parental HEK293 cells; Fluo-4 calcium fluorescence (FDSS); stronger effect = higher value; AID 624115; shares compounds with MrgX1 antag; fluorescence ratio F(max-min)/F0 at 10 µM; actives 8.7% (n = 4,000);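 active = calcium fluorescence ratio at least three times the spread of buffer wells, meaning a non-specific response in parental cells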
Each line names hits and unclear results; the compound was inactive in the other large screens (follow-up assays come after a bar, where shown).

NCC12CC3CC(C1)CC(c1ccc(Cl)cc1)(C3)C2	RGS4 pot -7.2, MrgX1 ag 34 | MrgX1 ag confirm 135% | HEK293 Ca flux inactive | HEK293 Ca counter inactive | HEK293 Ca cntr2 inactive
O=C(NC(=S)N(CCc1ccccc1)CCc1ccccc1)c1ccco1	none
COc1ccc(S(=O)(=O)NCC(c2ccco2)N2CCc3ccccc32)cc1 (stereo not drawn)	none
COc1ccc(C(=O)Nc2cc(OC)c(Cl)cc2Cl)cc1	none
CS(=O)(=O)N(CC(=O)NCc1ccccc1)c1ccc(Cl)cc1	none
CN1CCc2c(sc3c2C(=O)NC(c2cccs2)N3)C1 (stereo not drawn)	MrgX1 ag 40 | MrgX1 ag confirm inactive | HEK293 Ca flux inactive | HEK293 Ca counter inactive | HEK293 Ca cntr2 inactive
COc1ccnc(CSC(N)=Nc2ccccc2OC)c1	none
CC(C)(C)C(=O)/C=c1\s/c(=C\c2ccc(-c3ccc([N+](=O)[O-])cc3)o2)c(=O)n1CC(=O)NC(N)=O	MrgX1 ag 82 | MrgX1 ag confirm 464% | HEK293 Ca flux 0.017 | HEK293 Ca counter inactive | HEK293 Ca cntr2 89
NC(=O)CSc1nnc(COc2ccc3ccccc3c2)o1	none
CSc1nnc(C)c(/C=C/Nc2ccc(Cl)cc2)n1	MrgX1 ag 45 | MrgX1 ag confirm 248% | HEK293 Ca flux 0.36 | HEK293 Ca counter inactive | HEK293 Ca cntr2 74
O=C(CCCCC(=O)NC1CCCC1)NC1CCCC1	MrgX1 ag 40 | MrgX1 ag confirm inactive | HEK293 Ca flux inactive | HEK293 Ca counter inactive | HEK293 Ca cntr2 inactive
O=[N+]([O-])c1cccc(N/N=C/c2cc([N+](=O)[O-])ccc2O)c1	none
O=C(O)CCCn1cc(NC(=O)c2ccco2)cn1	none
COc1ccc(NS(=O)(=O)c2cc(C(=O)N3CCN(C/C=C/c4ccccc4)CC3)ccc2C)cc1	none
C/C(=N\NC(=O)c1cc2ccccc2cc1O)c1ccccn1	MrgX1 ag 68 | MrgX1 ag confirm 458% | HEK293 Ca flux inactive | HEK293 Ca counter inactive | HEK293 Ca cntr2 109
COc1ccc(S(=O)(=O)N2CCCC2CNC(=O)C(=O)NC2CCCCCC2)cc1 (stereo not drawn)	none
COc1cc(C(=O)NNC(=S)NC(=O)c2ccccc2C)cc(OC)c1OC	MrgX1 ag 120 | MrgX1 ag confirm 362% | HEK293 Ca flux inactive | HEK293 Ca counter inactive | HEK293 Ca cntr2 89
O=C(NCCC(=O)N1CCCC1)c1ccccc1Cl	none
C=CCn1c2ccccc2n2nc(C)c(=O)nc12	none
N#C/C(=C\c1ccc(OCc2ccc(Br)cc2)cc1)C(=O)Nc1cccc(C(=O)O)c1	none
COc1cc2ccccc2nn1	none
COc1ccccc1C(=O)NNC(=S)NC(=O)c1cc(OC)c(OC)c(OC)c1	MrgX1 ag 101 | MrgX1 ag confirm 453% | HEK293 Ca flux inactive | HEK293 Ca counter inactive | HEK293 Ca cntr2 93
CCOc1cc(/C=C/C(=O)c2ccc(OC)c(CN3CCOCC3)c2)cc(Br)c1O	MrgX1 ag 143 | MrgX1 ag confirm 675% | HEK293 Ca flux inactive | HEK293 Ca counter inactive | HEK293 Ca cntr2 131
COc1cccc(CN2CCN(Cc3cc4ccccc4[nH]3)CC2CCO)c1 (stereo not drawn)	MrgX1 ag 123 | MrgX1 ag confirm 313% | HEK293 Ca flux inactive | HEK293 Ca counter inactive | HEK293 Ca cntr2 49
COc1ccc2c(n1)Sc1nc3ccccc3nc1N2	MrgX1 ag 40 | MrgX1 ag confirm 501% | HEK293 Ca flux 0.18 | HEK293 Ca counter inactive | HEK293 Ca cntr2 122
CCOC(=O)c1cc2c(ccn2C)n1Cc1ccc(C#N)cc1	MrgX1 ag 27 | MrgX1 ag confirm 132% | HEK293 Ca flux inactive | HEK293 Ca counter inactive | HEK293 Ca cntr2 inactive
COc1cc(/C=C2/C(=N)N3N=C(C(C)C)SC3=NC2=O)ccc1OS(=O)(=O)c1ccccc1	none
O=C(CCl)N(c1ccc(Cl)cc1)c1c[nH]c2ccccc12	MrgX1 ag 30 | MrgX1 ag confirm 146% | HEK293 Ca flux inactive | HEK293 Ca counter inactive | HEK293 Ca cntr2 inactive
Cc1c(O)nc(SCC(=O)Nc2ccc3c4c(cccc24)CC3)n(-c2ccc(F)cc2)c1=O	none
Clc1ccc2[nH]c3c(N4CCC5(CC4)OCCO5)ncnc3c2c1	MrgX1 ag 42 | MrgX1 ag confirm 238% | HEK293 Ca flux inactive | HEK293 Ca counter inactive | HEK293 Ca cntr2 50
O=C(CSc1nnc(COc2ccc(Cl)cc2Cl)o1)Nc1ccccn1	none
Cn1c2ccccc2c(=O)c2c(=O)n(C3CCCCC3)c(-c3cccs3)nc21	MrgX1 ag 110 | MrgX1 ag confirm 596% | HEK293 Ca flux inactive | HEK293 Ca counter inactive | HEK293 Ca cntr2 98
Cc1[nH]nc2c1C(c1ccc(-c3ccc(Cl)cc3)o1)C(C#N)=C(N)O2 (stereo not drawn)	MrgX1 ag 34 | MrgX1 ag confirm inactive | HEK293 Ca flux inactive | HEK293 Ca counter inactive | HEK293 Ca cntr2 inactive
CCOc1cc(/C=N/NC(=O)C(=O)NCCCOC(C)C)cc(Br)c1O	none
CCOC(=O)c1c(C)[nH]c(NC(=O)N2CCOCC2)c1C	none
CC1(C)Cc2c(c(-c3ccco3)nc3sc4c(NCC5CCCO5)ncnc4c23)CO1 (stereo not drawn)	MrgX1 ag 49 | MrgX1 ag confirm 208% | HEK293 Ca flux inactive | HEK293 Ca counter inactive | HEK293 Ca cntr2 45
Cc1ccc(-c2ccc(C3C(C#N)=C(N)Oc4n[nH]c(C)c43)o2)cc1 (stereo not drawn)	MrgX1 ag 37 | MrgX1 ag confirm 129% | HEK293 Ca flux inactive | HEK293 Ca counter inactive | HEK293 Ca cntr2 inactive
Cc1ccc(-c2nnc(SCC(=O)NC(=O)Nc3ccc(C)cc3C)n2N)cc1	none
O=C(Nc1ccc(NC(=O)c2ccc(Cl)c(S(=O)(=O)N3CCOCC3)c2)cc1)c1ccccc1	none

Assay outcomes (PubChem)
